Laboratory results: ChEMBL document CHEMBL3108749, “Discovery of a non-estrogenic irreversible inhibitor of 17β-hydroxysteroid dehydrogenase type 1 from 3-substituted-16β-(m-carbamoylbenzyl)-estradiol derivatives” (J Med Chem, 2014)
pIC50: −log10 of the molar value. Active and inactive are the calls of the source. The calls are words filed in the database; no cut-off is given here.

How the values were obtained:
T47D [1] = experiment: Cytotoxicity against human estrogen-starved estrogen-sensitive T47D cells assessed as cell growth at 1 uM after 7 days by MTS assay relative to control; assay type: functional; conditions: 168 h, read-out: Activity
Procedure, shortened: (§1)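 MCF-7 (DMEM-F12) or T-47D (RPMI) cells are kept in medium with insulin (50 ng/mL) and 5% dextran-coated charcoal-treated FBS, seeded at 3000 cells/well. After 48 h, medium is replaced with medium containing compound, renewed every two days, and cells grow seven days. Growth is read by CellTiter 96 aqueous (MTS) assay as % proliferation vs basal control (0%). Scored −/+/++/+++ bands.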

T47D [2] = experiment: Cytotoxicity against human estrogen-starved estrogen-sensitive T47D cells assessed as cell growth at 0.1 uM after 7 days by MTS assay relative to control; assay type: functional; conditions: 168 h, read-out: Activity; procedure, shortened: as §1
[3] = target: T1, 17-beta-hydroxysteroid dehydrogenase type 1 (Homo sapiens) (UniProt P14061); experiment: Inhibition of 17-beta HSD1 in human T47D cells assessed as transformation of [14C]E1 to [14C]E2 at 0.1 uM after 24 hrs by thin layer chromatography; assay type: cell-based
T1 sequence (whole entry): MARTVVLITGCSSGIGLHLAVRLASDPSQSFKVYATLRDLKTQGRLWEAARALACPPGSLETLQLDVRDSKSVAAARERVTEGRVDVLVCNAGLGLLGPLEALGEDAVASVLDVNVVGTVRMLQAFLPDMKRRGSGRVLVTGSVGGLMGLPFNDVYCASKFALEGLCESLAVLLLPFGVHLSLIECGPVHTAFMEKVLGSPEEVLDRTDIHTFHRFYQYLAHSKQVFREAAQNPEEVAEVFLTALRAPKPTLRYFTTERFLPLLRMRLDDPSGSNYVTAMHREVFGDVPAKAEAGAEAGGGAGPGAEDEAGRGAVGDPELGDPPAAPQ
Procedure, shortened: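 T-47D cells (endogenous 17β-HSD1) are seeded at 3000 cells/well in RPMI with insulin (50 ng/mL) and 5% charcoal-stripped FBS. After 24 h, compound (from EtOH stock, 0.1 μM final) is added with [14C]-E1 (60 nM) for 24 h. Steroids are extracted into diethyl ether, separated by silica TLC (toluene/acetone 4:1) and quantified. Mean ± SD of ≥2 independent experiments in triplicate.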

[4] = target: T2, 3-keto-steroid reductase/17-beta-hydroxysteroid dehydrogenase 7 (Homo sapiens) (UniProt P56937); experiment: Inhibition of 17-beta HSD7 (unknown origin) transfected in HEK293 cells using [14C]E1 as substrate at 10 uM; assay type: cell-based
T2 sequence (whole entry): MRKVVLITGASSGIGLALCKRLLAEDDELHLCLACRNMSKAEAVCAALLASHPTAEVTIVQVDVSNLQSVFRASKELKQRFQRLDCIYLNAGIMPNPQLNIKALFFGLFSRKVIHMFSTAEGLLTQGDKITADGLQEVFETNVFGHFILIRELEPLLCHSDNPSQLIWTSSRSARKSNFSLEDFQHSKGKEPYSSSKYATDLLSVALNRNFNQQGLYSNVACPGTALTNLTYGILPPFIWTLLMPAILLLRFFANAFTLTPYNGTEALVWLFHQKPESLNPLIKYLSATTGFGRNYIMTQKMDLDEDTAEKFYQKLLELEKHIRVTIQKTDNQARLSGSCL
Procedure, shortened: (§2)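 Stably transfected HEK-293 cells in stripped-serum MEM with G418 and insulin, seeded 48 h. Then treated with compound in DMSO (<0.5% final) plus 60 nM substrate: [14C]-E2 for 17β-HSD2, [14C]-E1 for 17β-HSD7 and 17β-HSD12. Stopped at 12–25% substrate conversion; ether extraction, TLC, radiolabel quantification; triplicates, at least two experiments.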

[5] = target: T3, 17-beta-hydroxysteroid dehydrogenase type 1 (Homo sapiens, UniProt P14061); experiment: Inhibition of 17-beta HSD1 in human T47D cells assessed as transformation of [14C]E1 to [14C]E2 after 24 hrs by thin layer chromatography; assay type: cell-based
T3 sequence (P14061 whole entry): T1 sequence (whole entry)
Procedure, shortened: (§3)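 Intact T-47D cells in RPMI with insulin (50 ng/mL) and 5% dextran-charcoal-treated FBS. After 24 h, inhibitor (from EtOH stock) added at 0.1 or 1 μM for screening or 1 nM–10 μM for IC50, with [14C]-E1 (60 nM), for 24 h. Ether extraction, TLC (toluene/acetone 4:1). IC50 = concentration halving E1→E2 conversion; triplicates, at least two experiments.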

Cytochrome P450 3A4 = Cytochrome P450 3A4 (Homo sapiens, UniProt P08684); experiment: Inhibition of CYP3A4 (unknown origin) by fluorescence assay; assay type: ADME
Chain of Cytochrome P450 3A4 (P08684 whole entry): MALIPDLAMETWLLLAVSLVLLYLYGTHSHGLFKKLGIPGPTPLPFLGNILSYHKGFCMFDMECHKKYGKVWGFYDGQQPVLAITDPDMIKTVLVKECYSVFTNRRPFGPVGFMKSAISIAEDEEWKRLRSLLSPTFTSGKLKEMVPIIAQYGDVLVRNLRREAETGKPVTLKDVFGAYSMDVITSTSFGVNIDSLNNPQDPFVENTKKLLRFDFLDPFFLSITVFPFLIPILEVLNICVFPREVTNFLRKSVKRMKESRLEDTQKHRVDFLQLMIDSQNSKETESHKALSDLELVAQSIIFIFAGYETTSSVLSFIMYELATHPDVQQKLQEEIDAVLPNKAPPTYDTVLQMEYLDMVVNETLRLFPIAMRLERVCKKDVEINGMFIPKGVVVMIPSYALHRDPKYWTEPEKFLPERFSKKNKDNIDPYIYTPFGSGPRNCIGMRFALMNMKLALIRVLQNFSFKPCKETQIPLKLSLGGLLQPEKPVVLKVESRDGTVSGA
Procedure, shortened: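 Commercial CYP3A4 kit with dibenzylfluorescein as substrate, read by fluorescence of its enzymatic product. Compound dissolved in DMSO/acetonitrile (5:95). IC50 from means of at least two experiments in triplicate.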

[6] = target: T4, Very-long-chain 3-oxoacyl-CoA reductase (Homo sapiens) (UniProt Q53GQ0); experiment: Inhibition of 17-beta HSD12 (unknown origin) transfected in HEK293 cells using [14C]E1 as substrate at 10 uM; assay type: cell-based; procedure, shortened: as §2
T4 sequence (whole entry): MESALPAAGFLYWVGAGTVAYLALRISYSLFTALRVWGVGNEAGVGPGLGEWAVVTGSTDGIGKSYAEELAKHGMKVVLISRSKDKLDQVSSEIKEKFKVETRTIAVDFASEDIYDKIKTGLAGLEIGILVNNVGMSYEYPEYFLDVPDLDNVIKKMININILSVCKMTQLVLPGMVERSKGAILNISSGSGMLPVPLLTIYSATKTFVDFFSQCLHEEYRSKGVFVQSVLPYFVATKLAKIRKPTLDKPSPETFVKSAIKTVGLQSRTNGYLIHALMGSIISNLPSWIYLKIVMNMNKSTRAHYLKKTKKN

[7] = target: T5, 17-beta-hydroxysteroid dehydrogenase type 2 (Homo sapiens) (UniProt P37059); experiment: Inhibition of 17-beta HSD2 (unknown origin) transfected in HEK293 cells using [14C]E2 as substrate at 10 uM; assay type: cell-based; procedure, shortened: as §2
T5 sequence (whole entry): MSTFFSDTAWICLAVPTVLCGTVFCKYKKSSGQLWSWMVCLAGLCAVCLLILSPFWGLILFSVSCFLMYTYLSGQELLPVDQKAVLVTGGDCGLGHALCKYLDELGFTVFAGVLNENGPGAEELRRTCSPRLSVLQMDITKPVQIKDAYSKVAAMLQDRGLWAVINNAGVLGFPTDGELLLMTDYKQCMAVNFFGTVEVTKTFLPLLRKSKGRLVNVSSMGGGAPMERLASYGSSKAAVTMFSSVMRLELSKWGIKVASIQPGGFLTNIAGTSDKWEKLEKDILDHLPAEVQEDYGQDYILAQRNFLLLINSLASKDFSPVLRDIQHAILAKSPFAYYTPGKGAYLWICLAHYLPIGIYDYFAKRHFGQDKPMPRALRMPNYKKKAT

MCF7 [8] = experiment: Cytotoxicity against human estrogen-starved estrogen-sensitive MCF7 cells assessed as cell growth at 1 uM after 7 days by MTS assay relative to control; assay type: functional; conditions: MCF7, 168 h, read-out: Activity; procedure, shortened: as §1
MCF7 [9] = experiment: Cytotoxicity against human estrogen-starved estrogen-sensitive MCF7 cells assessed as cell growth at 0.1 uM after 7 days by MTS assay relative to control; assay type: functional; conditions: MCF7, 168 h, read-out: Activity; procedure, shortened: as §1
[10] = target: T1, 17-beta-hydroxysteroid dehydrogenase type 1 (Homo sapiens); experiment: Competitive inhibition of 17-beta HSD1 (unknown origin) using [14C]E1/E1 as substrate assessed as transformation of [14C]E1 to [14C]E2 at 0.1 to 0.5 uM after 45 mins by thin layer chromatography
Procedure, shortened: (§4)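 Purified 17β-HSD1 in buffer (100 mM Tris, 20% glycerol, 0.2 mg/mL BSA, 2 mM EDTA) with 1 mM NADPH, preincubated at 37 °C with inhibitor (0, 100 or 500 nM), with or without unlabeled E1 (500 nM), over varying times. Then diluted 1:20 with [14C]-E1 (60 nM final), 45 min at 37 °C. Ether extraction, TLC, radiolabel quantification; activity as % of initial; triplicate.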

[11] = target: T1, 17-beta-hydroxysteroid dehydrogenase type 1 (Homo sapiens); experiment: Irreversible inhibition of 17-beta HSD1 (unknown origin) using [14C]E1 as substrate at 0.1 to 0.5 uM after 45 mins by thin layer chromatography; procedure, shortened: as §4
[12] = target: T1, 17-beta-hydroxysteroid dehydrogenase type 1 (Homo sapiens); experiment: Inhibition of 17-beta HSD1 (unknown origin) using [14C]E1 as substrate at 0.1 to 0.5 uM by thin layer chromatography; conditions: TDE = time-dependent effect; procedure, shortened: as §4
[13] = target: T3, 17-beta-hydroxysteroid dehydrogenase type 1; experiment: Inhibition of 17-beta HSD1 in human T47D cells; assay type: cell-based; procedure, shortened: as §3

Compound	% proliferation above basal control (0% = control) at 1 µM (T47D [1]) [%]	percent proliferation above basal control at 0.1 µM (T47D [2]) [%]	inhibition [3] [%]	percent proliferation above basal control at 1 µM (MCF7 [8]) [%]	percent proliferation above basal control at 0.1 µM (MCF7 [9]) [%]	further results
C[C@]12CC[C@@H]3c4ccc(CCCl)cc4CC[C@H]3[C@@H]1C[C@H](Cc1cccc(C(N)=O)c1)[C@@H]2O	0	0	12			
C[C@]12CC[C@@H]3c4ccc(CCI)cc4CC[C@H]3[C@@H]1C[C@H](Cc1cccc(C(N)=O)c1)[C@@H]2O	0	0	54			
CCCCCCCN(C)[C@H]1CC[C@H]2C3CC[C@H]4NC(=O)CC[C@]4(C)[C@H]3CC[C@]12C (stereo not given in full)						inhibition [4]: 81%
C[C@]12CC[C@@H]3c4ccc(CCc5ccccc5)cc4CC[C@H]3[C@@H]1C[C@H](Cc1cccc(C(N)=O)c1)[C@@H]2O	0	0	17			
C[C@]12CC[C@@H]3c4ccc(CCCBr)cc4CC[C@H]3[C@@H]1C[C@H](Cc1cccc(C(N)=O)c1)[C@@H]2O	0	0	41			pIC50 [5]: 6.82
C[C@]12CC[C@@H]3c4ccc(OCCBr)cc4CC[C@H]3[C@@H]1C[C@H](Cc1cccc(C(N)=O)c1)[C@@H]2O	0	0	37			pIC50 [5]: 6.76
C[C@]12CC[C@@H]3c4ccc(CCCO)cc4CC[C@H]3[C@@H]1C[C@H](Cc1cccc(C(N)=O)c1)[C@@H]2O	5	0	20			
C[C@]12CC[C@@H]3c4ccc(O)cc4CC[C@H]3[C@@H]1C[C@H](Cc1cccc(C(N)=O)c1)[C@@H]2O			72	> 30	> 30	pIC50 (Cytochrome P450 3A4): 5.82; inhibition [6]: 6%; inhibition [4]: 0%; inhibition [7]: 0%
C[C@]12CC[C@@H]3c4ccc(C(=O)O)cc4CC[C@H]3[C@@H]1C[C@H](Cc1cccc(C(N)=O)c1)[C@@H]2O			3	> 30	5	
C[C@]12CC[C@@H]3c4ccc(C(=O)N5CCCC5)cc4CC[C@H]3[C@@H]1C[C@H](Cc1cccc(C(N)=O)c1)[C@@H]2O			3	0	0	
C[C@]12CC[C@@H]3c4ccc(B(O)O)cc4CC[C@H]3[C@@H]1C[C@H](Cc1cccc(C(N)=O)c1)[C@@H]2O			36	> 30	> 30	
C[C@]12CC[C@@H]3c4ccc(CCBr)cc4CC[C@H]3[C@@H]1C[C@H](Cc1cccc(C(N)=O)c1)[C@@H]2O				0	0	inhibition [10]: Active; inhibition [11]: Active; inhibition [12]: tde; pIC50 (Cytochrome P450 3A4): 5.41; inhibition [6]: 34%; inhibition [4]: 9%; inhibition [7]: 7%; pIC50 [13]: 7.01
C[C@]12CC[C@@H]3c4ccc(CBr)cc4CC[C@H]3[C@@H]1C[C@H](Cc1cccc(C(N)=O)c1)[C@@H]2O			30	0	0	
